Assay results reported in publication PMC4220649 (Blood Cancer Journal, 2014).
Read-outs that look alike come from different tables or passages of the source.

Test system: patients with relapsed/refractory lymphoma
Format: in vivo, human
Details: for Drug-related grade ⩾3 AE: Renal failure: includes renal failure acute; for Drug-related AE: PN NEC: peripheral neuropathy, high-level term
Outline: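 Open-label phase 1 in patients with relapsed/refractory lymphoma after ⩾2 prior therapies. Dosing started at one patient per level with doubling from 0.125 to 1.0 mg/m2, then followed a 3+3 schema up to 3.11 mg/m2. DLTs were assessed in cycle 1, and AEs were graded by NCI-CTCAE v3.0.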

SMILES: CC(C)C[C@H](NC(=O)CNC(=O)c1cc(Cl)ccc1Cl)B(O)O [ixazomib]
- Drug-related AE: Paresthesia (dose 1.76 mg/m^2 (n=7)): 0 n
- Drug-related AE: Peripheral edema (dose 1.76 mg/m^2 (n=7)): 1 n
- Drug-related AE: Pyrexia (dose 1.76 mg/m^2 (n=7)): 3 n
- Drug-related AE: Thrombocytopenia (dose 1.76 mg/m^2 (n=7)): 2 n
- Drug-related AE: Vomiting (dose 1.76 mg/m^2 (n=7)): 4 n
- Drug-related grade ⩾3 AE: Any grade ⩾3 AE (dose 1.76 mg/m^2 (n=7)): 3 n
- Drug-related grade ⩾3 AE: Dehydration (dose 1.76 mg/m^2 (n=7)): 0 n
- Drug-related grade ⩾3 AE: Diarrhea (dose 1.76 mg/m^2 (n=7)): 0 n
- Drug-related grade ⩾3 AE: Lymphopenia (dose 1.76 mg/m^2 (n=7)): 0 n
- Drug-related grade ⩾3 AE: Neutropenia (dose 1.76 mg/m^2 (n=7)): 1 n
- Drug-related grade ⩾3 AE: Thrombocytopenia (dose 1.76 mg/m^2 (n=7)): 1 n
- Drug-related AE: Abdominal pain (dose 2.34 mg/m^2 (n=10)): 2 n
- Drug-related AE: Any AE (dose 2.34 mg/m^2 (n=10)): 10 n
- Drug-related AE: Arthralgia (dose 2.34 mg/m^2 (n=10)): 1 n
- Drug-related AE: Chills (dose 2.34 mg/m^2 (n=10)): 1 n
- Drug-related AE: Constipation (dose 2.34 mg/m^2 (n=10)): 0 n
- Drug-related AE: Cough (dose 2.34 mg/m^2 (n=10)): 1 n
- Drug-related AE: Decreased appetite (dose 2.34 mg/m^2 (n=10)): 0 n
- Drug-related AE: Decreased platelet count (dose 2.34 mg/m^2 (n=10)): 0 n
- Drug-related AE: Diarrhea (dose 2.34 mg/m^2 (n=10)): 2 n
- Drug-related AE: Dysgeusia (dose 2.34 mg/m^2 (n=10)): 1 n
- Drug-related AE: Fatigue (dose 2.34 mg/m^2 (n=10)): 2 n
- Drug-related AE: Headache (dose 2.34 mg/m^2 (n=10)): 1 n
- Drug-related AE: Hypokalemia (dose 2.34 mg/m^2 (n=10)): 0 n
- Drug-related AE: Lymphopenia (dose 2.34 mg/m^2 (n=10)): 2 n
- Drug-related AE: Nausea (dose 2.34 mg/m^2 (n=10)): 1 n
- Drug-related AE: Neutropenia (dose 2.34 mg/m^2 (n=10)): 3 n
- Drug-related AE: Oral herpes (dose 2.34 mg/m^2 (n=10)): 1 n
- Drug-related AE: Pain in extremity (dose 2.34 mg/m^2 (n=10)): 2 n
- Drug-related AE: Paresthesia (dose 2.34 mg/m^2 (n=10)): 1 n
- Drug-related AE: Peripheral edema (dose 2.34 mg/m^2 (n=10)): 2 n
- Drug-related AE: Pyrexia (dose 2.34 mg/m^2 (n=10)): 2 n
- Drug-related AE: Thrombocytopenia (dose 2.34 mg/m^2 (n=10)): 2 n
- Drug-related AE: Vomiting (dose 2.34 mg/m^2 (n=10)): 1 n
- Drug-related grade ⩾3 AE: Any grade ⩾3 AE (dose 2.34 mg/m^2 (n=10)): 4 n
- Drug-related grade ⩾3 AE: Dehydration (dose 2.34 mg/m^2 (n=10)): 0 n
- Drug-related grade ⩾3 AE: Diarrhea (dose 2.34 mg/m^2 (n=10)): 0 n
- Drug-related grade ⩾3 AE: Lymphopenia (dose 2.34 mg/m^2 (n=10)): 1 n
- Drug-related grade ⩾3 AE: Neutropenia (dose 2.34 mg/m^2 (n=10)): 3 n
- Drug-related grade ⩾3 AE: Thrombocytopenia (dose 2.34 mg/m^2 (n=10)): 1 n
- Drug-related AE: Abdominal pain (dose 3.11 mg/m^2 (n=5)): 2 n
- Drug-related AE: Any AE (dose 3.11 mg/m^2 (n=5)): 5 n
- Drug-related AE: Arthralgia (dose 3.11 mg/m^2 (n=5)): 2 n
- Drug-related AE: Chills (dose 3.11 mg/m^2 (n=5)): 1 n
- Drug-related AE: Constipation (dose 3.11 mg/m^2 (n=5)): 3 n
- Drug-related AE: Cough (dose 3.11 mg/m^2 (n=5)): 1 n
- Drug-related AE: Decreased appetite (dose 3.11 mg/m^2 (n=5)): 3 n
- Drug-related AE: Decreased platelet count (dose 3.11 mg/m^2 (n=5)): 2 n
- Drug-related AE: Diarrhea (dose 3.11 mg/m^2 (n=5)): 4 n
- Drug-related AE: Dysgeusia (dose 3.11 mg/m^2 (n=5)): 0 n
- Drug-related AE: Fatigue (dose 3.11 mg/m^2 (n=5)): 2 n
- Drug-related AE: Headache (dose 3.11 mg/m^2 (n=5)): 1 n
- Drug-related AE: Hypokalemia (dose 3.11 mg/m^2 (n=5)): 2 n
- Drug-related AE: Lymphopenia (dose 3.11 mg/m^2 (n=5)): 1 n
- Drug-related AE: Nausea (dose 3.11 mg/m^2 (n=5)): 2 n
- Drug-related AE: Neutropenia (dose 3.11 mg/m^2 (n=5)): 1 n
- Drug-related AE: Oral herpes (dose 3.11 mg/m^2 (n=5)): 1 n
- Drug-related AE: Pain in extremity (dose 3.11 mg/m^2 (n=5)): 1 n
- Drug-related AE: Paresthesia (dose 3.11 mg/m^2 (n=5)): 0 n
- Drug-related AE: Peripheral edema (dose 3.11 mg/m^2 (n=5)): 1 n
- Drug-related AE: Pyrexia (dose 3.11 mg/m^2 (n=5)): 0 n
- Drug-related AE: Thrombocytopenia (dose 3.11 mg/m^2 (n=5)): 1 n
- Drug-related AE: Vomiting (dose 3.11 mg/m^2 (n=5)): 3 n
- Drug-related grade ⩾3 AE: Any grade ⩾3 AE (dose 3.11 mg/m^2 (n=5)): 3 n
- Drug-related grade ⩾3 AE: Dehydration (dose 3.11 mg/m^2 (n=5)): 2 n
- Drug-related grade ⩾3 AE: Diarrhea (dose 3.11 mg/m^2 (n=5)): 3 n
- Drug-related grade ⩾3 AE: Lymphopenia (dose 3.11 mg/m^2 (n=5)): 1 n
- Drug-related grade ⩾3 AE: Neutropenia (dose 3.11 mg/m^2 (n=5)): 1 n
- Drug-related grade ⩾3 AE: Thrombocytopenia (dose 3.11 mg/m^2 (n=5)): 1 n
- Drug-related AE: Abdominal pain (dose 0.125–1.0 mg/m^2 (n=4)): 0 n
- Drug-related AE: Any AE (dose 0.125–1.0 mg/m^2 (n=4)): 4 n
- Drug-related AE: Arthralgia (dose 0.125–1.0 mg/m^2 (n=4)): 0 n
- Drug-related AE: Chills (dose 0.125–1.0 mg/m^2 (n=4)): 0 n
- Drug-related AE: Constipation (dose 0.125–1.0 mg/m^2 (n=4)): 0 n
- Drug-related AE: Cough (dose 0.125–1.0 mg/m^2 (n=4)): 0 n
- Drug-related AE: Decreased appetite (dose 0.125–1.0 mg/m^2 (n=4)): 1 n
- Drug-related AE: Decreased platelet count (dose 0.125–1.0 mg/m^2 (n=4)): 0 n
- Drug-related AE: Diarrhea (dose 0.125–1.0 mg/m^2 (n=4)): 1 n
- Drug-related AE: Dysgeusia (dose 0.125–1.0 mg/m^2 (n=4)): 0 n
- Drug-related AE: Fatigue (dose 0.125–1.0 mg/m^2 (n=4)): 3 n
- Drug-related AE: Headache (dose 0.125–1.0 mg/m^2 (n=4)): 2 n
- Drug-related AE: Hypokalemia (dose 0.125–1.0 mg/m^2 (n=4)): 1 n
- Drug-related AE: Lymphopenia (dose 0.125–1.0 mg/m^2 (n=4)): 0 n
- Drug-related AE: Nausea (dose 0.125–1.0 mg/m^2 (n=4)): 1 n
- Drug-related AE: Neutropenia (dose 0.125–1.0 mg/m^2 (n=4)): 0 n
- Drug-related AE: Oral herpes (dose 0.125–1.0 mg/m^2 (n=4)): 0 n
- Drug-related AE: Pain in extremity (dose 0.125–1.0 mg/m^2 (n=4)): 0 n
- Drug-related AE: Paresthesia (dose 0.125–1.0 mg/m^2 (n=4)): 1 n
- Drug-related AE: Peripheral edema (dose 0.125–1.0 mg/m^2 (n=4)): 0 n
- Drug-related AE: Pyrexia (dose 0.125–1.0 mg/m^2 (n=4)): 0 n
- Drug-related AE: Thrombocytopenia (dose 0.125–1.0 mg/m^2 (n=4)): 1 n
- Drug-related AE: Vomiting (dose 0.125–1.0 mg/m^2 (n=4)): 0 n
- Drug-related grade ⩾3 AE: Any grade ⩾3 AE (dose 0.125–1.0 mg/m^2 (n=4)): 1 n
- Drug-related grade ⩾3 AE: Dehydration (dose 0.125–1.0 mg/m^2 (n=4)): 0 n
- Drug-related grade ⩾3 AE: Diarrhea (dose 0.125–1.0 mg/m^2 (n=4)): 0 n
- Drug-related grade ⩾3 AE: Lymphopenia (dose 0.125–1.0 mg/m^2 (n=4)): 0 n
- Drug-related grade ⩾3 AE: Neutropenia (dose 0.125–1.0 mg/m^2 (n=4)): 0 n
- Drug-related grade ⩾3 AE: Thrombocytopenia (dose 0.125–1.0 mg/m^2 (n=4)): 0 n
- Drug-related peripheral neuropathy (PN), patients (grade 1 or 2, all doses, n=30): 13%
- Drug-related grade ⩾3 AE: Renal failure (all doses, Total (n=30)): 2 (7) n (%)
- Drug-related grade ⩾3 AE: Renal failure (dose 1.4 mg/m^2 (n=4)): 0 n
- Drug-related grade ⩾3 AE: Renal failure (dose 1.76 mg/m^2 (n=7)): 0 n
- Drug-related grade ⩾3 AE: Renal failure (dose 2.34 mg/m^2 (n=10)): 0 n
- Drug-related grade ⩾3 AE: Renal failure (dose 3.11 mg/m^2 (n=5)): 2 n
- Drug-related grade ⩾3 AE: Renal failure (dose 0.125–1.0 mg/m^2 (n=4)): 0 n
- Drug-related AE: PN NEC (all doses, Total (n=30)): 4 (13) n (%)
- Drug-related AE: PN NEC (dose 1.4 mg/m^2 (n=4)): 0 n
- Drug-related AE: PN NEC (dose 1.76 mg/m^2 (n=7)): 2 n
- Drug-related AE: PN NEC (dose 2.34 mg/m^2 (n=10)): 0 n
- Drug-related AE: PN NEC (dose 3.11 mg/m^2 (n=5)): 1 n
- Drug-related AE: PN NEC (dose 0.125–1.0 mg/m^2 (n=4)): 1 n
